Results filed as inconclusive are left out.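 The calls were made as follows, unless noted: active = RAM network inhibition above 8.4% in each of two replicates, 3 SD over the compound average; inconclusive = above 8.4% inhibition in only one replicate; inactive = 8.4% inhibition or less in each replicate.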
Experiments:
[1] = S. cerevisiae growth inhibition in permissive medium (OD615), pilot counter-assay for S. cerevisiae lifespan shortening project, permissive growth control (AID 705;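 active = growth inhibition above 25% in both replicates, a cutoff set 3 SD above the mean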); conditions: OD615, 24 h, at 10 µM, stronger effect = higher value
Summary of the method: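 System: S. cerevisiae with engineered DeaD lifespan system. Medium: SC raffinose/galactose permissive medium. Doses: single compound dose of 10 µM, 0.25% DMSO final. Schedule: 24 h exposure, 30 °C. Measured by: OD615 turbidity read. Read-out: growth inhibition.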

[2] = S. cerevisiae growth inhibition in restrictive medium, OD615, pilot screen, restrictive growth control, yeast lifespan reduction project (AID 706;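 active = growth inhibition above a set limit, 3 SD over mean compound inhibition, in both replicates, cut at about 43% in these data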;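 also: modified DeaD lifespan yeast strain shifted to restrictive glucose medium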); conditions: OD615, 48 h, at 10 µM, stronger effect = higher value
Summary of the method: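 Assay system – genetically modified Saccharomyces cerevisiae, DeaD replicative lifespan assay strain · Medium – CSMM-D glucose medium · Doses – 10 µM compound, 0.25% DMSO · Times – 4 h pre-incubation, 48 h exposure at 30 °C · Signal – optical density at 615 nm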

[3] = doxorubicin toxicity protection in MRP-1 cells – H69AR cells, CellTiter-Glo, duplicate, MRP-1 activator project, pilot screen (AID 807;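 active = viability increase at or above a cutoff of the median across tested compounds plus 3 SD, cut at about 8.5% in these data, passing the limit was not always enough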;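 also: compound pretreatment 18-22 h then 72 h combined with doxorubicin; 0% = doxorubicin alone and 100% = vehicle without doxorubicin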); conditions: H69AR viability with doxorubicin, CellTiter-Glo luminescence; at 10 µM; stronger effect = higher value
[4] = viability of HCT116 without oncogenic beta-catenin – human colon tumor cells, pilot screen (AID 823;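 active = cell viability at or below a set limit in both duplicate runs, the limit being the all-compound median minus 4 SD, cut at about 23% in these data, passing the limit was not always enough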;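 also: 0% = wells killed by 20 µM Hyamine and 100% = untreated DMSO cell wells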); conditions: HCT116 beta-catenin knockout viability, CellTiter-Glo, 60 h; at 10 µM; stronger effect = lower value
[5] = viability of PTEN-null HCT116 cells – cell-based, HCT116 clonal line, CellTiter-Glo, pilot screen (AID 824;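 active = viability at or below 27.92% in each of two runs, the all-compound median minus 4 SD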;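 also: 0% = 20 µM Hyamine control and 100% = vehicle cell control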); conditions: HCT116 PTEN-deleted viability, 60 h, at 10 µM, stronger effect = lower value
[6] = RAM pathway blockade in budding yeast – dse1pr::URA3 reporter, 5-FOA selection, pilot screen (AID 869;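 active = inhibition over a set limit, the all-compound mean plus 3 SD, in both replicate runs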;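 also: 0% = DMSO wells with no growth and 100% = 10 µM 1-NA-PP1 with full growth; RAM network block rescues cells from 5-FOA so hits raise OD615 growth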); conditions: S. cerevisiae dse1pr::URA3 5-FOA growth, OD615, 2 d; at 10 µM; stronger effect = higher value; strain carries analog-sensitive mutant Cbk1 kinase
[7] = RAM signaling pathway blockade in yeast – S. cerevisiae, Pdr1DBD-CYC8 efflux-inhibited sensitized strain, primary screen (AID 1298);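 also: 0% = DMSO untreated cells without growth and 100% = 10 µM 1-NA-PP1 full growth; higher means more yeast growth rescued from 5-FOA killing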; conditions: S. cerevisiae cbk1-as DSE1-URA3 strain, 5-FOA growth OD615, 2 d; at 50 µM; stronger effect = higher value

CCOC(=O)C1C(=O)NC(SC)=C(C#N)C1c1ccccc1F (stereo not drawn)
inactive: growth inhibition [1] -2.39% | growth inhibition [2] -17% | viability increase [3] -2.97% | viability [4] 90.8% | viability [5] 95.5% | inhibition [6] -1% | RAM network inhibition [7] -1.66%

O=C(O)C1CCCCN1S(=O)(=O)c1ccc(Cl)s1 (stereo not drawn)
inactive: growth inhibition [1] -2.17% | growth inhibition [2] 1.02% | viability increase [3] -1.27% | viability [4] 101% | viability [5] 97.3% | inhibition [6] 0.505% | RAM network inhibition [7] -0.42%

Cc1cccc(OCC2=N/C(=C\N(C)C)C(=O)O2)c1
inactive: growth inhibition [1] -21.7% | growth inhibition [2] -9.04% | viability increase [3] -0.64% | viability [4] 97.2% | viability [5] 91.3% | inhibition [6] 1.48% | RAM network inhibition [7] 2.9%

CCOC(=O)N1CCN(c2c(N3CCOCC3)c(=O)c2=O)CC1
inactive: growth inhibition [1] 1.49% | growth inhibition [2] -13.2% | viability increase [3] 0.58% | viability [4] 106% | viability [5] 97.2% | inhibition [6] 2.57% | RAM network inhibition [7] -0.73%

NC(=O)c1ccc(N2CCCCC2)c(N2C(=O)CCC2=O)c1
inactive: growth inhibition [1] -4.77% | growth inhibition [2] -17.9% | viability increase [3] -0.03% | viability [4] 102% | viability [5] 94.6% | inhibition [6] 2.69% | RAM network inhibition [7] 2.67%

COc1cccc(-n2c(Cc3cc(=O)[nH]c(=O)[nH]3)nnc2SCC(=O)Nc2ccccc2)c1
inactive: growth inhibition [1] -5.92% | growth inhibition [2] -2.63% | viability increase [3] -0.3% | viability [4] 107% | viability [5] 97.8% | inhibition [6] 1.61% | RAM network inhibition [7] 0.67%

COc1ccc(C2C(C(=O)NCCN(C)C)c3cc(OC)c(OC)cc3C(=O)N2C)cc1OC (stereo not drawn)
inactive: growth inhibition [1] -3.47% | growth inhibition [2] -1.52% | viability increase [3] -1.38% | viability [4] 101% | viability [5] 104% | inhibition [6] 1.56% | RAM network inhibition [7] 3.25%

Cc1cc(NC(=O)COC(=O)c2ccc(F)c(S(=O)(=O)N3CCOCC3)c2)no1
inactive: growth inhibition [1] -13.5% | growth inhibition [2] -21.9% | viability increase [3] -1.16% | viability [4] 103% | viability [5] 96.8% | inhibition [6] 1.03% | RAM network inhibition [7] 3.16%

Cc1ccc(N2C(=O)c3ccccc3C2Nc2ccccc2F)nc1 (stereo not drawn)
inactive: growth inhibition [1] -7.38% | growth inhibition [2] -1.2% | viability increase [3] -1.31% | viability [4] 88.3% | viability [5] 90.8% | inhibition [6] 2.46% | RAM network inhibition [7] 10.5%

CCC(Sc1nc(C)cc(=O)[nH]1)C(=O)Nc1sc2c(c1C#N)CCCC2 (stereo not drawn)
inactive: growth inhibition [1] -14% | growth inhibition [2] -12.3% | viability increase [3] -3.49% | viability [4] 92.9% | viability [5] 91.4% | inhibition [6] 2.01% | RAM network inhibition [7] 6.25%

CCSc1nnc(Cn2c(=O)sc3ccccc32)n1-c1ccccc1C
inactive: growth inhibition [1] -2.14% | growth inhibition [2] -4.08% | viability increase [3] -1.61% | viability [4] 93.9% | viability [5] 89.7% | inhibition [6] 1.61% | RAM network inhibition [7] 8.51%

CCC1(C)C2(C#N)C(N)=NC(OC)(OC)C12C#N (stereo not drawn)
inactive: growth inhibition [1] -5.98% | growth inhibition [2] -10.1% | viability increase [3] -0.83% | viability [4] 106% | viability [5] 99.3% | inhibition [6] 1.41% | RAM network inhibition [7] 2.07%

CCn1cc(C(=O)N2CC(C)CC(C)C2)c(=O)c2cc(S(=O)(=O)N(C)C)ccc21 (stereo not drawn)
inactive: growth inhibition [1] 4.35% | growth inhibition [2] 6.52% | viability increase [3] -0.18% | viability [4] 103% | viability [5] 101% | inhibition [6] -0.3% | RAM network inhibition [7] 2.78%

O=C(NCCC1=CCCCC1)C1CCCN(S(=O)(=O)c2cccnc2)C1 (stereo not drawn)
inactive: growth inhibition [1] -1.48% | growth inhibition [2] 3.42% | viability increase [3] 0.1% | viability [4] 95.8% | viability [5] 101% | inhibition [6] 1.75% | RAM network inhibition [7] 1.4%

COc1cccc(Cn2nnc(C(=O)NCc3ccc(F)cc3)c2N)c1
inactive: growth inhibition [1] -5.24% | growth inhibition [2] -6.34% | viability increase [3] -1.74% | viability [4] 95% | viability [5] 85.6% | inhibition [6] 0.99% | RAM network inhibition [7] 3.37%

O=C(O)CCCC(=O)N1CCN(c2nc(-c3ccccc3)c3ccccc3n2)CC1
inactive: growth inhibition [1] -9.64% | growth inhibition [2] -6.36% | viability increase [3] -1.22% | viability [4] 102% | viability [5] 93% | inhibition [6] 0.83% | RAM network inhibition [7] 4.79%

O=C(Nc1sc2c(c1C(=O)NCC1CCCO1)CCCC2)c1cccs1 (stereo not drawn)
inactive: growth inhibition [1] -11.2% | growth inhibition [2] 5.31% | viability increase [3] -3.45% | viability [4] 85.9% | viability [5] 86.6% | inhibition [6] 1% | RAM network inhibition [7] 4.75%

CC(C)n1c(C(O)c2ccccc2)nc2ccccc21 (stereo not drawn)
inactive: growth inhibition [1] -5.87% | growth inhibition [2] -13.6% | viability increase [3] 0.37% | viability [4] 97.6% | viability [5] 88.1% | inhibition [6] 1.4% | RAM network inhibition [7] 4.24%

Cn1c(=O)oc2cc(S(=O)(=O)Nc3ccc(Cl)cc3F)ccc21
inactive: growth inhibition [1] -9.48% | growth inhibition [2] -19.3% | viability increase [3] 2.12% | viability [4] 105% | viability [5] 92.7% | inhibition [6] 0.53% | RAM network inhibition [7] 9.07%

CCN(CC)S(=O)(=O)c1ccc(-c2nnc3sc4cccc(C)c4n23)cc1
inactive: growth inhibition [1] -22.7% | growth inhibition [2] -11.5% | viability increase [3] -2.97% | viability [4] 73.4% | viability [5] 72.9% | inhibition [6] 2% | RAM network inhibition [7] 3.69%

NC(=O)c1cc(S(=O)(=O)Nc2cccc(F)c2)co1
inactive: growth inhibition [1] -17.4% | growth inhibition [2] -9.41% | viability increase [3] -0.8% | viability [4] 103% | viability [5] 103% | inhibition [6] 1.69% | RAM network inhibition [7] 2.85%

CC(=O)/C(C(=N)N1CCN(Cc2ccccc2)CC1)=C(\C)O
inactive: growth inhibition [1] -12.7% | growth inhibition [2] -5.25% | viability increase [3] -0.02% | viability [4] 103% | viability [5] 101% | inhibition [6] 2.4% | RAM network inhibition [7] 2.85%

CCOC(=O)c1c(/N=C/N(C)C)sc(C(=O)OC)c1C
inactive: growth inhibition [1] -5.39% | growth inhibition [2] 3.21% | viability increase [3] -4.56% | viability [4] 91.1% | viability [5] 89.6% | inhibition [6] 0.78% | RAM network inhibition [7] 1.45%

CCCC(=O)Nc1nc2ccc(OCC)cc2s1
inactive: growth inhibition [1] -2.23% | growth inhibition [2] -0.195% | viability increase [3] 0.26% | viability [4] 86.8% | viability [5] 85.7% | inhibition [6] 0.615% | RAM network inhibition [7] 2.15%

Source: PubChem BioAssay
